For data set [1], the system named is Leishmania donovani. In words: Antileishmanial activity against intracellular Leishmania donovani LV82 amastigotes infected in CD-1 mouse peritoneal macrophage. It counts as functional, organism-based. The gist of the method:
(§1)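 CD-1 mouse peritoneal macrophages, 5 × 10^4 cells/well in RPMI 1640 + 10% heat-inactivated FBS, adhered overnight. Infected overnight with stationary-phase LV82 promastigotes (5:1 parasite:macrophage), 37°C, 5% CO2. Medium then replaced with compound or vehicle for 72 h at 37°C. Methanol-fixed, Giemsa-stained; % infected macrophages counted at ×1,000. IC50 by four-parameter logistic nonlinear regression.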

Data set [2] deals with Leishmania donovani. In words: Antileishmanial activity against Leishmania donovani WR378 infected in golden Syrian hamster assessed as reduction in bone marrow parasitemia at 30 mg/kg/day, po administered for five days. It counts as functional. Conditions: 120 h. The procedure, abridged:
(§2)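 11-day golden hamster VL model adapted from an 8-day method, using L. donovani WR378 metacyclic promastigotes. Dosing was oral, once daily for 5 days. Animals were euthanized on day 11 post-infection. Liver, spleen and femoral bone marrow (flushed with Schneider's medium) were harvested.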

Data set [3] relates to Leishmania donovani. In words: Antileishmanial activity against Leishmania donovani WR378 infected in golden Syrian hamster assessed as reduction in spleen parasitemia at 30 mg/kg/day, po administered for five days. It counts as functional. Conditions: 120 h. The gist of the method: as §2
The next data set deals with Leishmania major. Kind of data set: Antileishmanial activity against intracellular Leishmania major amastigotes. It counts as functional, organism-based.
The subject of data set [4] is Leishmania donovani. Kind of data set: Antileishmanial activity against Leishmania donovani axenic amastigotes. It counts as functional, organism-based.
Data set [5] deals with Leishmania donovani. Kind of data set: Antileishmanial activity against intracellular Leishmania donovani LV82 amastigotes. It counts as functional, organism-based. The procedure, abridged: as §1
The subject of data set [6] is Leishmania donovani. In words: Antileishmanial activity against Leishmania donovani WR378 infected in golden Syrian hamster assessed as reduction in liver parasitemia at 30 mg/kg/day, po administered for five days. It counts as functional. Particulars: 120 h. The gist of the method:
as §2

Data set [7] can be described thus: Induction of mutagenicity in Salmonella serovar Typhimurium TA 100 assessed as number of revertant colonies at 5 ug by Ames assay. Particulars: in vivo. It counts as toxicity, Salmonella enterica subsp. enterica serovar Typhimurium. The gist of the method:
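Plate incorporation method with TA100, with and without Aroclor 1254-induced rat liver S9 (10% vol/vol). Compound dissolved in sterile water, serially diluted; plates scored for revertant count and background lawn versus controls. Mutagen if mean revertants at least 2-fold over mean solvent control. Positive controls: 2-nitrofluorene and sodium azide without S9, 2-aminoanthracene with S9; water and DMSO vehicles.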
A general note: The Ames test detects mutagens through reverse mutation in bacteria.

A short description of data set [8]: Induction of mutagenicity in Salmonella serovar Typhimurium TA 100 assessed as number of revertant colonies at 2 ug by Ames assay in presence of Aroclor 1254-induced rat liver S9 metabolic activation system. It counts as toxicity, subcellular, Salmonella enterica subsp. enterica serovar Typhimurium. The procedure, abridged:
(§3)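 Ames plate incorporation with S. Typhimurium TA98 and TA100, with or without Aroclor 1254-induced rat liver S9 (10% vol/vol). Compound was dissolved in sterile water and serially diluted to 1–500 μg/plate. Positive controls were 2-nitrofluorene and sodium azide without S9, and 2-aminoanthracene with S9; sterile water and DMSO served as vehicles. Revertant colonies and background lawn were scored. A mutagen was defined as a mean revertant count at least 2-fold over solvent control. Single experiment.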

A short description of data set [9]: Induction of mutagenicity in Salmonella serovar Typhimurium TA 98 assessed as number of revertant colonies at 2 ug by Ames assay in presence of Aroclor 1254-induced rat liver S9 metabolic activation system. It counts as toxicity, subcellular, Salmonella enterica subsp. enterica serovar Typhimurium. The procedure, abridged:
as §3

For another data set, the system named is Leishmania amazonensis. In words: Antileishmanial activity against intracellular Leishmania amazonensis amastigotes. It counts as functional, organism-based.
The nature of data set [10]: Induction of mutagenicity in Salmonella serovar Typhimurium TA 98 assessed as number of revertant colonies at 5 ug by Ames assay. Particulars: in vivo. It counts as toxicity, Salmonella enterica subsp. enterica serovar Typhimurium. The gist of the method: as §3

Consider `CCCCCCCCCCCCCCCCOP(=O)([O-])OCC[N+](C)(C)C` [MILTEFOSINE], for which the IC50 in the data set on Leishmania donovani [1] was found to be 24 µM; in the data set on Leishmania major, 25 µM; in the data set with Leishmania donovani [4], 8.5 µM; in the data set with Leishmania donovani [5] it was 2.7 µM. For the same molecule, the inhibition in vivo at 30 mg/kg/day in the data set on Leishmania donovani [2] is 91%; in the data set on Leishmania donovani [3] it was 79%; with Leishmania donovani [6] it was 88%.

Consider `[N-]=[N+]=[N-].[Na+]` [SODIUM AZIDE], for which the Activity in [7] amounted to 1882.

Regarding `Nc1ccc2cc3ccccc3cc2c1` [2-AMINOANTHRACENE], the Activity is 2563 in [8] and 2744 in data set [9].

With `NC[C@@H]1O[C@H](O[C@H]2[C@@H](O)[C@H](O[C@@H]3[C@@H](O)[C@H](N)C[C@H](N)[C@H]3O[C@H]3O[C@H](CO)[C@@H](O)[C@H](O)[C@H]3N)O[C@@H]2CO)[C@H](N)[C@@H](O)[C@@H]1O` [PAROMOMYCIN], the IC50 is over 100 µM with Leishmania donovani [1]; 25 µM in the data set on Leishmania major; 19 µM in the data set with Leishmania amazonensis; over 50 µM with Leishmania donovani [4]; over 50 µM in the data set on Leishmania donovani [5].

As to `O=[N+]([O-])c1ccc2c(c1)Cc1ccccc1-2` [2-NITROFLUORENE], the Activity in data set [10] is 1573.

In the case of `N=C(N)c1ccc(OCCCCCOc2ccc(C(=N)N)cc2)cc1` [PENTAMIDINE], the IC50 with Leishmania donovani [1] is 14 µM; in the data set with Leishmania amazonensis, 0.83 µM; with Leishmania donovani [5], over 50 µM.

Turning to `C[C@@H]1[C@H](O)[C@@H](C)/C=C/C=C/C=C/C=C/C=C/C=C/C=C/[C@H](O[C@@H]2O[C@H](C)[C@@H](O)[C@H](N)[C@@H]2O)C[C@@H]2O[C@](O)(C[C@@H](O)C[C@@H](O)[C@H](O)CC[C@@H](O)C[C@@H](O)CC(=O)O[C@H]1C)C[C@H](O)[C@H]2C(=O)O` [AMPHOTERICIN B], the 50% inhibitory concentration (IC50) with Leishmania donovani [1] came to 8.2 µM; in the data set with Leishmania major it was 0.21 µM; in the data set with Leishmania amazonensis it was 0.14 µM; with Leishmania donovani [4], 0.098 µM; in the data set with Leishmania donovani [5], 0.066 µM.

In general, IC50 refers to the concentration that gives 50% inhibition. As usually defined, the inhibition in vivo is the relative decrease from the control value, in per cent.

Values taken from ChEMBL document CHEMBL1275590, “Novel arylimidamides for treatment of visceral leishmaniasis” (Antimicrob Agents Chemother, 2010).
